Test results taken from ChEMBL document CHEMBL3352173, “Optimization of pyrrolamide topoisomerase II inhibitors toward identification of an antibacterial clinical candidate (AZD5099)” (J Med Chem, 2014).
≈ marks a conversion by molar mass, not a printed value.

Assays:
Staphylococcus aureus [1] = assay: Antimicrobial activity against 2 times drug resistance selected Staphylococcus aureus ARC516-2F by broth microdilution/CLSI method; format: functional
Staphylococcus aureus [2] = assay: Antimicrobial activity against Staphylococcus aureus ARC516 by broth microdilution/CLSI method; format: functional
Staphylococcus aureus [3] = assay: Antimicrobial activity against 2 times drug resistance selected Staphylococcus aureus ARC516-1F by broth microdilution/CLSI method; format: functional
Enterococcus faecium = assay: Antimicrobial activity against Enterococcus faecium by broth microdilution/CLSI method; format: functional
Haemophilus influenzae [4] = assay: Antimicrobial activity against Haemophilus influenzae by broth microdilution/CLSI method; format: functional; settings: Haemophilus influenzae; for MIC: read-out: MIC
Enterococcus faecalis [5] = assay: Antimicrobial activity against vancomycin-resistant Enterococcus faecalis by broth microdilution/CLSI method; format: functional
Enterococcus faecalis [6] = assay: Antimicrobial activity against Enterococcus faecalis by broth microdilution/CLSI method; format: functional
Haemophilus influenzae [7] = assay: Antimicrobial activity against amoxicillin-resistant Haemophilus influenzae by broth microdilution/CLSI method; format: functional
Staphylococcus aureus [8] = assay: Antimicrobial activity against Staphylococcus aureus by broth microdilution/CLSI method; format: functional
Staphylococcus aureus [9] = assay: Antimicrobial activity against methicillin-resistant Staphylococcus aureus by broth microdilution/CLSI method; format: functional
Streptococcus pneumoniae = assay: Antibacterial activity against Streptococcus pneumoniae by broth microdilution/CLSI method; format: functional; settings: Streptococcus pneumoniae; read-out: MIC
[10] = Percentage unbound in rat plasma; format: ADME, cell-free
[11] = Octanol-phosphate buffer distribution coefficient, log D of the compound at pH 7.4 by shake flask method; format: physicochemical
Staphylococcus aureus [12] = assay: Antimicrobial activity against methicillin-sensitive Staphylococcus aureus by broth microdilution/CLSI method; format: functional; settings: Staphylococcus aureus; read-out: MIC
Moraxella catarrhalis = assay: Antimicrobial activity against Moraxella catarrhalis by broth microdilution/CLSI method; format: functional; settings: Moraxella catarrhalis; read-out: MIC
[13] = Solubility of the compound; format: physicochemical
[14] = Percentage unbound in human plasma; format: ADME, cell-free
[15] = Clearance in dog at 10 mg/kg, iv; format: ADME, organism-based, Canis lupus familiaris; set-up: dose 10 mg/kg, route intravenous; settings: plasma
Streptococcus pyogenes = assay: Antimicrobial activity against Streptococcus pyogenes by broth microdilution/CLSI method; format: functional
Escherichia coli [16] = assay: Antimicrobial activity against Escherichia coli tolC- by broth microdilution/CLSI method; format: functional; settings: Escherichia coli; read-out: MIC
Staphylococcus aureus [17] = assay: Antimicrobial activity against methicillin, quinolone-resistant Staphylococcus aureus by broth microdilution/CLSI method; format: functional; settings: Staphylococcus aureus; read-out: MIC
[18] = Dissociation constant, pKa of the compound; format: physicochemical
[19] = Percentage unbound in mouse plasma; format: ADME, cell-free
[20] = Bioavailability in dog at 10 mg/kg, iv; format: ADME, organism-based, Canis lupus familiaris; settings: plasma
DNA gyrase subunit B = DNA gyrase subunit B (Staphylococcus aureus, UniProt P0A0K8); assay: Inhibition of ATPase activity of Staphylococcus aureus GyrB
DNA gyrase subunit B, sequence (P0A0K8 whole entry): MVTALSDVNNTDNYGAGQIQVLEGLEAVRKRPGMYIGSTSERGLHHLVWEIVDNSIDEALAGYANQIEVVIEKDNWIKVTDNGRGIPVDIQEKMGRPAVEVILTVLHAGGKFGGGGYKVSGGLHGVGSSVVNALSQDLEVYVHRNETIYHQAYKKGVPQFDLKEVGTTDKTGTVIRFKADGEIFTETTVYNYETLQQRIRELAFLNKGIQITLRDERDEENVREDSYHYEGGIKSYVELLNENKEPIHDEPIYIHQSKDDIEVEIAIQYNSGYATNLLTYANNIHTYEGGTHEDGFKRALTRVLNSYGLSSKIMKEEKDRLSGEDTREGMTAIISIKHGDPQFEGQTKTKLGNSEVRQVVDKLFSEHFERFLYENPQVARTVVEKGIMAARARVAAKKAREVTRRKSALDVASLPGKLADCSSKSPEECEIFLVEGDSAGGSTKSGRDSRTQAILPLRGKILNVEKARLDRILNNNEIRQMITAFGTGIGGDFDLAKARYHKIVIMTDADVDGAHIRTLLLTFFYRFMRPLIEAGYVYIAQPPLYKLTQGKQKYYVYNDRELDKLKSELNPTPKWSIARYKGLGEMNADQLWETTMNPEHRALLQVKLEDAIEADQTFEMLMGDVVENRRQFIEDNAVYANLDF
Procedure, shortened: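 IC50 was determined against S. aureus GyrB in the routine screening assay. The enzyme concentration limits resolution below 10 nM.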

[21] = Percentage unbound in dog plasma; format: ADME, cell-free, Canis lupus familiaris
[22] = Clearance in rat at 10 mg/kg, iv; format: ADME, organism-based; set-up: dose 10 mg/kg, route intravenous; settings: in vivo
Escherichia coli [23] = assay: Antimicrobial activity against wild-type Escherichia coli Eco523 by broth microdilution/CLSI method; format: functional; settings: Escherichia coli, Eco523; read-out: MIC
[24] = Ratio of MIC for methicillin, quinolone-resistant Staphylococcus aureus to fraction unbound in human plasma; format: ADME
[25] = Clearance in TR-negative Wistar rat at 10 mg/kg, iv; format: ADME, organism-based; set-up: dose 10 mg/kg, route intravenous; settings: in vivo
[26] = target: T1, ATP-binding cassette sub-family C member 2 (Homo sapiens, UniProt Q92887); assay: Stimulation of ATPase activity of human MRP2 assessed as inorganic phosphate
T1 sequence (Q92887 whole entry): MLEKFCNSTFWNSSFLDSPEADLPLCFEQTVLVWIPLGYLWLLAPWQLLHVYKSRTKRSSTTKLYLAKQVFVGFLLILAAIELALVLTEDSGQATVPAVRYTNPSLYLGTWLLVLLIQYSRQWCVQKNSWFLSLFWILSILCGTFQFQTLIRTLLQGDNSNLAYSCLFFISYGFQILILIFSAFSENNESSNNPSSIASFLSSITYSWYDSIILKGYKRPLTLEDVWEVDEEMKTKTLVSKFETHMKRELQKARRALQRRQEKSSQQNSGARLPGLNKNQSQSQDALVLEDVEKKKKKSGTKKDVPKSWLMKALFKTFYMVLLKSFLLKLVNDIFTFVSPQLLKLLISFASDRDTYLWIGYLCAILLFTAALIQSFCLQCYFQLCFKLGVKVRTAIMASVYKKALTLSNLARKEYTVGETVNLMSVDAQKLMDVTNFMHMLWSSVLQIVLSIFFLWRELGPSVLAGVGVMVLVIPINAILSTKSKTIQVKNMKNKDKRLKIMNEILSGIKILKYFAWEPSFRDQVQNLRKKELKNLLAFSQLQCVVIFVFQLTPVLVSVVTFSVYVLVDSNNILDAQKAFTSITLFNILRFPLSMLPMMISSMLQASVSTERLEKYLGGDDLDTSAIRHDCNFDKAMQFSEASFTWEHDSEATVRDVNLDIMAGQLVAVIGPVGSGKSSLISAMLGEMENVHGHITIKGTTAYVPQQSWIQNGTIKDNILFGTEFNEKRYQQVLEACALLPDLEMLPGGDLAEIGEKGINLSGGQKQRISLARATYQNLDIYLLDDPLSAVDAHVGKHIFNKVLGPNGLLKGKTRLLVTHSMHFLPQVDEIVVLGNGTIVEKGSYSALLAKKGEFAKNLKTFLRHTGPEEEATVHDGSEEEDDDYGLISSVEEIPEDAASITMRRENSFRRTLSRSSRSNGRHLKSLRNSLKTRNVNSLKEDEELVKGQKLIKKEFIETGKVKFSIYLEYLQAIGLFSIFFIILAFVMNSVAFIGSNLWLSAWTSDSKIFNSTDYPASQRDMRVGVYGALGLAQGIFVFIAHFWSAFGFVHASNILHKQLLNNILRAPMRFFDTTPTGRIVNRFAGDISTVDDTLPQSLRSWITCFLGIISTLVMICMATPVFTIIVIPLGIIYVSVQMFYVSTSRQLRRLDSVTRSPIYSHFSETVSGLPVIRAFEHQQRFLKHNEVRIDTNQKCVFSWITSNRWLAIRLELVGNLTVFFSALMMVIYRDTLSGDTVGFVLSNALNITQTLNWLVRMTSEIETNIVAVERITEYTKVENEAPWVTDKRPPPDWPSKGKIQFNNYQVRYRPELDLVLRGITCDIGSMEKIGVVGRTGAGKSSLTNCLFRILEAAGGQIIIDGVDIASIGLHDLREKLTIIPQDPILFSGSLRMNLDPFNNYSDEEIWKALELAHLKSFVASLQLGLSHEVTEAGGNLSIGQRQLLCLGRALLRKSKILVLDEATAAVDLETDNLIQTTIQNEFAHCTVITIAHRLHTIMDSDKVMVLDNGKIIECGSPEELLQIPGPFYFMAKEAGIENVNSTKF

[27] = target: T2, ATP-binding cassette sub-family C member 2 (Rattus norvegicus, UniProt Q63120); assay: Stimulation of ATPase activity of rat Mrp2 assessed as inorganic phosphate
T2 sequence (Q63120 whole entry): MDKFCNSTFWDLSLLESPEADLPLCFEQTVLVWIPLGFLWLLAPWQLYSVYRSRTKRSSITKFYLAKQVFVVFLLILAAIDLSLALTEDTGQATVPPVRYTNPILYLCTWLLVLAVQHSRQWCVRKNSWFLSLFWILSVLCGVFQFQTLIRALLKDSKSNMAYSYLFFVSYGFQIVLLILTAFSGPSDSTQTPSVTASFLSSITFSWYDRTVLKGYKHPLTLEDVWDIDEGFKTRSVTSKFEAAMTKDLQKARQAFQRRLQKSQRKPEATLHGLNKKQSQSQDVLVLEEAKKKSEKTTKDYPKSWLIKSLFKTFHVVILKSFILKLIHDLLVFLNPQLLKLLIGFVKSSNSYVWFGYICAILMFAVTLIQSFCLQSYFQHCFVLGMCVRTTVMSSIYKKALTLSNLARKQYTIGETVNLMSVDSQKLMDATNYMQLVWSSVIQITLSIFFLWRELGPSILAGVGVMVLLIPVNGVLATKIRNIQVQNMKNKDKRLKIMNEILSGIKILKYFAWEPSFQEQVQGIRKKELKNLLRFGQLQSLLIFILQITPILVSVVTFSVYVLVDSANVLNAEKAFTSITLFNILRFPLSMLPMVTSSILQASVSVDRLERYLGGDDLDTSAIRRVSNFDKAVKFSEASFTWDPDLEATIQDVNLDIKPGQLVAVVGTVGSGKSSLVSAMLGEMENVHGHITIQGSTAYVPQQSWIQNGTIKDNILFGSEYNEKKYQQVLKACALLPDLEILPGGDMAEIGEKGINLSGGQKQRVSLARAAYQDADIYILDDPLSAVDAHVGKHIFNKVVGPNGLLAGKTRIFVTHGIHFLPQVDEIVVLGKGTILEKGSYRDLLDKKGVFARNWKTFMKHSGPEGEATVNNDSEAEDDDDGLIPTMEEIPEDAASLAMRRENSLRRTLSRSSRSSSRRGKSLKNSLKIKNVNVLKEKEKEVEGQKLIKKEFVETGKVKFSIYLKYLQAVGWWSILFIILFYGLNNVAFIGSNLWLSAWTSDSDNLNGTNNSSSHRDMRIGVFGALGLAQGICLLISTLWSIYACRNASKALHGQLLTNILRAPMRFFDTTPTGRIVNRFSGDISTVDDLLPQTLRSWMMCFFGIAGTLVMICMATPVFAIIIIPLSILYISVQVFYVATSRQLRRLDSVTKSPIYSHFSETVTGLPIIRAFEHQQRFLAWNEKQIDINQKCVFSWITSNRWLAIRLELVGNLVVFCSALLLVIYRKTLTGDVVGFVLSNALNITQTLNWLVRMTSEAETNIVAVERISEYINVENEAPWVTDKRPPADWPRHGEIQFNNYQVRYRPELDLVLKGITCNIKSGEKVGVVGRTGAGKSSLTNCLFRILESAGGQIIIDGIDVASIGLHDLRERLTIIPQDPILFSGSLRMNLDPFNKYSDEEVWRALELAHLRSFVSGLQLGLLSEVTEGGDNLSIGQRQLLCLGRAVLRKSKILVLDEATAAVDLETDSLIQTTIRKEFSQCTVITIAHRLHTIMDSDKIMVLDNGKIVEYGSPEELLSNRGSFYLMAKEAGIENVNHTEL

[28] = target: T2, ATP-binding cassette sub-family C member 2; assay: Inhibition of ATPase activity of rat Mrp2 assessed as inorganic phosphate
[29] = AUC in methicillin-sensitive Staphylococcus aureus ARC516 infected in neutropenic CD1 mouse thigh model at 30 mg/kg, ip q24; format: ADME, organism-based; set-up: dose 30 mg/kg, route intraperitoneal; settings: in vivo
Mus musculus = assay: fAUC in methicillin-sensitive Staphylococcus aureus ARC516 infected in neutropenic CD1 mouse thigh model at 30 mg/kg, ip q24; format: ADME, organism-based; set-up: dose 30 mg/kg, route intraperitoneal; settings: in vivo
Staphylococcus aureus [30] = assay: Antibacterial activity against methicillin-sensitive Staphylococcus aureus ARC516 infected in ip dosed neutropenic CD1 mouse thigh model assessed as decrease in bacterial viable counts treated for q24; format: functional; settings: ARC516, Thigh muscle
[31] = Clearance in CD1 mouse at 10 mg/kg, iv; format: ADME, organism-based; set-up: dose 10 mg/kg, route intravenous; settings: in vivo
[32] = Bioavailability in CD1 mouse at 10 mg/kg, […]; format: ADME, organism-based; settings: in vivo
Staphylococcus aureus [33] = assay: Antibacterial activity against methicillin-sensitive Staphylococcus aureus ARC516 infected in neutropenic CD1 mouse thigh model assessed as decrease in bacterial viable counts at 30 mg/kg, ip q24; format: functional; settings: route intraperitoneal
[34] = Clearance in Wistar rat at 10 mg/kg, iv; format: ADME, organism-based; set-up: dose 10 mg/kg, route intravenous; settings: in vivo
[35] = target: T1, ATP-binding cassette sub-family C member 2; assay: Inhibition of ATPase activity of human MRP2 assessed as inorganic phosphate

SMILES	MIC90 (Enterococcus faecium) [µg/mL]	MIC90 (Haemophilus influenzae [4]) [µg/mL]	MIC90 (Enterococcus faecalis [6]) [µg/mL]	MIC90 (Haemophilus influenzae [7]) [µg/mL]	MIC90 (Staphylococcus aureus [8]) [µg/mL]	MIC (Haemophilus influenzae [4]) [µg/mL]	MIC (Streptococcus pneumoniae) [µg/mL]	fraction unbound [10]	logD [11]	MIC (Staphylococcus aureus [12]) [µg/mL]	MIC (Moraxella catarrhalis) [µg/mL]	solubility [13] [µM]	fraction unbound [14]	clearance [15] [mL/min/kg]	MIC (Streptococcus pyogenes) [µg/mL]	MIC (Escherichia coli [16]) [µg/mL]	MIC (Staphylococcus aureus [17]) [µg/mL]	pKa [18]	fraction unbound [19]	bioavailability [20] [%]	other results
CC(=O)NC[C@H]1CN(c2ccc(N3CCOCC3)c(F)c2)C(=O)O1 [LINEZOLID]	–	–	–	–	–	–	–	–	–	–	–	–	–	–	–	–	–	–	–	–	MIC (Staphylococcus aureus [1]): 0.5 µg/mL (≈ 1.48 µM); MIC (Staphylococcus aureus [2]): 1 µg/mL (≈ 2.96 µM); MIC (Staphylococcus aureus [3]): 1 µg/mL (≈ 2.96 µM)
C[C@H]1COc2c(N3CCN(C)CC3)c(F)cc3c(=O)c(C(=O)O)cn1c23.C[C@H]1COc2c(N3CCN(C)CC3)c(F)cc3c(=O)c(C(=O)O)cn1c23.O [LEVOFLOXACIN]	> 128	0.015	32	0.015	32	–	–	–	–	–	–	–	–	–	–	–	–	–	–	–	MIC90 (Enterococcus faecalis [5]): 64 µg/mL; MIC90 (Staphylococcus aureus [9]): 64 µg/mL
CC[C@H]1OC(=O)[C@H](C)[C@@H](O[C@H]2C[C@@](C)(OC)[C@@H](O)[C@H](C)O2)[C@H](C)[C@@H](O[C@@H]2O[C@H](C)C[C@H](N(C)C)[C@H]2O)[C@](C)(O)C[C@@H](C)CN(C)[C@H](C)[C@@H](O)[C@]1(C)O [AZITHROMYCIN]	> 128	2 (≈ 2.67 µM)	> 128	2 (≈ 2.67 µM)	> 128	–	–	–	–	–	–	–	–	–	–	–	–	–	–	–	–
CO[C@H]1CN(c2nc(-c3cnccn3)c(C(=O)O)s2)CC[C@H]1NC(=O)c1[nH]c(C)c(Cl)c1Cl	–	–	–	–	–	0.13 (≈ 0.254 µM)	0.007 (≈ 0.0137 µM)	0.0715	1.2	0.031 (≈ 0.0606 µM)	0.008 (≈ 0.0156 µM)	540 (≈ 276 µg/mL)	0.039	0.73	0.01 (≈ 0.0196 µM)	0.5 (≈ 0.978 µM)	0.018 (≈ 0.0352 µM)	5.4	0.074	18	IC50 (DNA gyrase subunit B): < 0.01 µM; fraction unbound [21]: 0.13; clearance [22]: 2.7 mL/min/kg; MIC (Escherichia coli [23]): > 8 µg/mL; Ratio [24]: 0.46
COCC(COC)NC(=O)c1nc(N2CC[C@@H](NC(=O)c3[nH]c(C)c(Cl)c3Cl)[C@@H](OC)C2)sc1C(=O)O	–	–	–	–	–	0.1 (≈ 0.173 µM)	0.016 (≈ 0.0277 µM)	0.038	1	0.05 (≈ 0.0864 µM)	< 0.008	860 (≈ 497 µg/mL)	0.021	1.6	0.016 (≈ 0.0277 µM)	1.3 (≈ 2.25 µM)	0.049 (≈ 0.0847 µM)	4.5	0.042	29	clearance [25]: 3 mL/min/kg; EC50 [26]: > 200 µM; EC50 [27]: > 200 µM; IC50 [28]: 75 µM; AUC [29]: 148 µg·h/mL; fAUC (Mus musculus): 6.26 µg·h/mL; MIC (Staphylococcus aureus [30]): 0.03 µg/mL (≈ 0.0519 µM); clearance [31]: 5.35 mL/min/kg; IC50 (DNA gyrase subunit B): < 0.01 µM; fraction unbound [21]: 0.12; bioavailability [32]: 25%; clearance [22]: 18 mL/min/kg; deltalog10CFU (Staphylococcus aureus [33]): -0.16; MIC (Escherichia coli [23]): 23 µg/mL (≈ 39.8 µM); clearance [34]: 13 mL/min/kg; IC50 [35]: 200 µM; Ratio [24]: 2.3
